This passage reports Activity and Ratio results from ChEMBL document CHEMBL1145431, “Improved anti-osteoporosis potency and reduced endometrial membrane hyperplasia during hormone replacement therapy with estrogen-RGD peptide conjugates” (2007).

The subject of test [1] is Mus musculus. Nature of the test: Effect on phosphorus level in ovariectomized mouse at 0.1103 mmol/kg, ip once daily for 4 weeks. It counts as functional. In short, it runs like this:
(§1)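 Female Kuiming mice (7 weeks, 30.7 ± 3.1 g) ovariectomized, sham group abdominorotomy. From day 5, i.p. once daily for 4 weeks at 110.3 × 10-3 mmol/kg in 0.5% CMC. Left femur cleaned, length measured, defatted in chloroform-methanol (2:1, 2 × 3 h), dried 120 °C 6 h for dry weight, ashed 800 °C 8 h. Mineral content = ash/dry weight. Ash dissolved in 6 N HCl and diluted. Ca by o-methylphenolphthalein complexone, P by molybdenum blue. Lungs and livers weighed directly.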

In test [2] the test system is Mus musculus. Nature of the test: Effect on calcium level in ovariectomized mouse at 0.1103 mmol/kg, ip once daily for 4 weeks. Format: functional. The method in brief: as §1
The test system of test [3] is Mus musculus. Nature of the test: Effect on serum calcium level in ovariectomized mouse at 0.1103 mmol/kg, ip once daily for 4 weeks. It counts as functional. In short, it runs like this:
(§2)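 OVX Kuiming mice dosed i.p. daily for 4 weeks in 0.5% CMC. Blood taken retro-orbitally on the day after the last dose, stood 30 min, spun at 3000 g for 20 min, serum stored at -20 °C. Calcium by o-methylphenolphthalein complexone, phosphorus by molybdenum blue, ALP by activity with disodium phenylphosphate substrate.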

The subject of test [4] is Mus musculus. Nature of the test: Effect on lung weight in ovariectomized mouse at 0.1103 mmol/kg, ip once daily for 4 weeks. Format: functional. The method in brief:
as §1

In test [5] the test system is Mus musculus. Nature of the test: Effect on serum phosphorus level in ovariectomized mouse at 0.1103 mmol/kg, ip once daily for 4 weeks. It counts as functional. The method in brief: as §2
The subject of test [6] is Mus musculus. Nature of the test: Effect on mineral content in ovariectomized mouse at 0.1103 mmol/kg, ip once daily for 4 weeks. It counts as functional. The method in brief:
as §1

The test system of test [7] is Mus musculus. Nature of the test: Effect on serum ALP lavel in ovariectomized mouse at 0.1103 mmol/kg, ip once daily for 4 weeks. It counts as functional. The method in brief: as §2
Test [8] concerns Mus musculus. Nature of the test: Effect on femur length in ovariectomized mouse at 0.1103 mmol/kg, ip once daily for 4 weeks. It counts as functional. In short, it runs like this: as §1
Test [9] deals with Mus musculus. Nature of the test: Effect on uterus weight in ovariectomized mouse at 0.1103 mmol/kg, ip once daily for 4 weeks. Format: functional. In short, it runs like this: (§3)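 Female Kuiming mice (7 weeks old, 30.7 ± 3.1 g), abdominal OVX under pentobarbital (40.0 mg/kg i.p.). From day 5 after surgery, i.p. injection once daily for 4 weeks, compound in aqueous 0.5% CMC prepared just before use. The day after the last dose, mice were anesthetized and killed, and lungs, livers, spleens and uteri were removed and weighed directly. n = 12, ANOVA, p < 0.05.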

Test [10] relates to Mus musculus. Nature of the test: Effect on spleen weight in ovariectomized mouse at 0.1103 mmol/kg, ip once daily for 4 weeks. It counts as functional. The method in brief:
as §3

Test [11] relates to Mus musculus. Nature of the test: Increase in body weight in ovariectomized mouse at 0.1103 mmol/kg, ip once daily for 4 weeks. It counts as functional. The method in brief:
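Female Kuiming mice (30.7 ± 3.1 g) underwent abdominal OVX; the sham group had abdominorotomy only. From day 5 after surgery, i.p. dosing once daily for 4 weeks at 110.3 × 10-3 mmol/kg in aqueous 0.5% CMC. Body weight was recorded on the day of the last administration.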

For test [12], the system named is Mus musculus. Nature of the test: Effect on femur ash weight in ovariectomized mouse at 0.1103 mmol/kg, ip once daily for 4 weeks. Format: functional. The method in brief:
as §1

Test [13] concerns Mus musculus. Nature of the test: Effect on liver weight in ovariectomized mouse at 0.110 mmol/kg, ip once daily for 4 weeks. It counts as functional. The method in brief:
as §1

Test [14] relates to Mus musculus. Nature of the test: Effect on dry weight of femurs in ovariectomized mouse at 0.1103 mmol/kg, ip once daily for 4 weeks. Format: functional, Femur. The method in brief:
as §1

Where a SMILES comes first, the peptide text is derived from it. The star is where a group is joined. X2 = C[C@]12CC[C@@H]3c4ccc(OCC(=O)*)cc4CC[C@H]3[C@@H]1CCC2=O

As to `C[C@]12CC[C@@H]3c4ccc(OCC(=O)N[C@@H](CCCNC(=N)N)C(=O)NCC(=O)N[C@@H](CC(=O)O)C(=O)N[C@@H](CO)C(=O)O)cc4CC[C@H]3[C@@H]1CCC2=O` (X2-RGDS-OH), the Activity in [1] turned out to be 24.399%; in test [2], 47.613%; in test [3], 2 mmol/L; in [4] it was 173 mg; in test [5], 1.604 mmol/L; in test [7] it was 32.371 U/L. Besides, the Activity in test [8] is recorded as 1.634 cm; in [9], 63.3 mg; in [10], 129 mg; in test [11], 32.9 g; in [12], 22.6 mg; in test [13] it was 1.347 g. This compound also showed an Activity in test [14] of 66.9 mg. For the same compound, the Ratio in test [6] is on record as 0.438.

With `N=C(N)NCCC[C@H](N)C(=O)NCC(=O)N[C@@H](CC(=O)O)C(=O)N[C@@H](CO)C(=O)O`, the Activity is 24.888% in test [1]; 43.48% in test [2]; 2.01 mmol/L in test [3]; 168 mg in test [4]; 1.603 mmol/L in [5]; 36.643 U/L in [7]. For the same compound, the Activity in test [8] is recorded as 1.617 cm; in test [9] it was 71 mg; in test [10], 138 mg; in test [11] it was 34 g; in test [12] it was 27.8 mg; in test [13], 1.295 g. The Activity in test [14] was determined as 59.8 mg. Further, in test [6], the Ratio stood at 0.396.

As for `CC(C)[C@H](NC(=O)[C@H](CC(=O)O)NC(=O)CNC(=O)[C@@H](N)CCCNC(=N)N)C(=O)O` (H-RGDV-OH), the Activity came to 24.759% in test [1]; 42.739% in [2]; 2.011 mmol/L in test [3]; 171 mg in [4]; 1.605 mmol/L in test [5]; 35.614 U/L in [7]. Besides, the Activity worked out at 1.614 cm in [8]; 61.1 mg in test [9]; 127 mg in test [10]; 33.4 g in test [11]; 27.8 mg in [12]; 1.153 g in test [13]. The same compound yielded an Activity in [14] of 58.8 mg. In test [6], the Ratio turned out to be 0.394.

Consider `C[C@]12CC[C@@H]3c4ccc(O)cc4CC[C@H]3[C@@H]1CCC2=O` [ESTRONE], for which the Activity in test [1] amounted to 23.979%; in test [2], 43.84%; in test [3], 2.012 mmol/L; in [4], 176 mg; in test [5] it was 1.601 mmol/L; in test [7], 36.271 U/L. For the same compound, the Activity was found to be 1.606 cm in test [8]; 141.9 mg in test [9]; 150 mg in test [10]; 34.3 g in [11]; 20.8 mg in [12]; 1.318 g in test [13]. The Activity in [14] amounted to 61.1 mg. Besides, the Ratio in [6] is on record as 0.43.

With `C[C@]12CC[C@@H]3c4ccc(OCC(=O)N[C@@H](CCCNC(=N)N)C(=O)NCC(=O)N[C@@H](CC(=O)O)C(=O)N[C@@H](Cc5ccccc5)C(=O)O)cc4CC[C@H]3[C@@H]1CCC2=O` (X2-RGDF-OH), the Activity in [1] was found to be 24.588%; in [2] it was 49.55%; in [3], 2.008 mmol/L; in test [4] it was 179 mg; in [5], 1.602 mmol/L; in test [7], 32.407 U/L. The Activity in test [8] worked out at 1.639 cm; in test [9], 55.8 mg; in test [10], 140 mg; in [11], 34.5 g; in test [12], 24.7 mg; in [13], 1.458 g. The compound further came in with an Activity in [14] of 65.9 mg. For the same compound, the Ratio in [6] came out at 0.462.
